Measurements: paper PMC9619409 (Journal of Medicinal Chemistry, 2022)
≈ marks a conversion by molar mass, not a printed value. Entries after “also recorded” stand apart in the source; their conditions may differ.

Columns and labels:
[1] = Microsomal stability assay, human; type: in vitro ADME; conditions: human liver microsomes
Method in brief: (§1)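 Mouse or human liver microsomes thawed slowly on ice, then combined with test compound (from a 100 μM solution; final level not given) and 100 mM phosphate buffer. Pre-incubated 5 min at 37 °C in a water bath. Intrinsic clearance reported as μL/min/mg protein.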

[2] = Microsomal stability assay, mouse; type: in vitro ADME; conditions: mouse liver microsomes
Method in brief: as §1

[3] = type: in vitro ADME; conditions: human blood plasma + PA14 culture supernatant, 37 °C, up to 3 h
Method in brief: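 PA14 grown overnight in LB at 37 °C, 180 rpm. Culture centrifuged and supernatant 0.22 μm-filtered, then mixed 1:9 with pooled LiHep human plasma. Test compound (1 mM stock, PBS pH 7.4/20% DMSO) diluted 1:20 into matrix on ice and incubated at 37 °C, 500 rpm. Samples taken at 0, 30, 60, 120 and 180 min, quenched with ice-cold MeCN containing diphenhydramine internal standard, centrifuged, then analysed by HPLC-MS.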

A549 cells [4] = test: Cell accumulation assay; type: cell-based, human; conditions: for compound 2 found in cells after lysis (intracellular cleavage of prodrug): A549 cells treated with prodrug
[5] = type: in vitro ADME; conditions: human blood plasma spiked with fresh growth medium, within 3 h
[6] = Cleavage/stability in P. aeruginosa PA14 culture filtrate without plasma; type: in vitro ADME, Pseudomonas aeruginosa; conditions: up to 24 h
P. aeruginosa PA14 = test: Antibiotic susceptibility; type: cell-based, Pseudomonas aeruginosa
Method in brief: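 PA14 from LB agar (37 °C overnight) dispersed in MHB II to OD600 0.08–0.13, diluted 1:100 (final 5 × 10⁵ cfu/mL). Serial dilutions in PBS/20% DMSO (1 mM–1.9 μM before dilution) diluted ~1:20 into matrix at −3 h (sealed, 37 °C) or −10 min (room temperature).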

A549 cells [7] = conditions: cytotoxicity versus antimicrobial activity
[8] = Matrix 3: 10% P. aeruginosa culture supernatant in PBS, pre-incubation < 10 min

## CC(C)C[C@H](NC(=O)CNC(=O)[C@H](C)NC(=O)c1ccc(S(=O)(=O)NC[C@H]2O[C@@H](C)[C@@H](O)[C@@H](O)[C@@H]2O)cc1)C(=O)N[C@@H](C)C(=O)N[C@H]1CCN(c2cc3c(cc2F)c(=O)c(C(=O)O)cn3C2CC2)C1 [Compound 37, LecB-Targeted Aminopyrrolidine-FQ-Prodrug]
[1]
  half-life at 1 h, 100 µM: 2.97 h
  microsomal CLint at 1 h, 100 µM: 7.8 µL/min/mg
[2]
  half-life at 1 h, 100 µM: 3.6 h
  microsomal CLint at 1 h, 1 µM: 6.4 µL/min/mg
[3]
  release of native antibiotic cargo: efficiently released
A549 cells [4]; A549 cells
  fold decreased ability to permeate into human cells versus 2: up to 100 fold
A549 cells [4]
  compound 2 found in cells after lysis (intracellular cleavage of prodrug): not detected
[5]
  release of antibiotic cargo (stability control): no significant release of the antibiotic cargo was observed

## CC(C)C[C@H](N)C(=O)N[C@@H](C)C(=O)N[C@H]1CCN(c2cc3c(cc2F)c(=O)c(C(=O)O)cn3C2CC2)C1 [Compound 35, 7-((S)-3-((S)-2-((S)-2-Amino-4-methylpentanamido)propanamido)pyrrolidin-1-yl)-1-cyclopropyl-6-fluoro-4-oxo-1,4-dihydroquinoline-3-carboxylic Acid]
[6]
  release of antibiotic cargo from dipeptide conjugate: only slowly released their antibiotic cargo

## CC(C)C[C@H](NC(=O)CNC(=O)[C@H](C)NC(=O)c1ccc(S(=O)(=O)NC[C@H]2O[C@@H](C)[C@@H](O)[C@@H](O)[C@@H]2O)cc1)C(=O)N[C@@H](C)C(=O)NC[C@@H]1CCN(c2cc3c(cc2F)c(=O)c(C(=O)O)cn3C2CC2)C1 [Compound 49, LecB-Targeted Aminomethylpyrrolidine-FQ-Prodrug]
[3]
  release of native antibiotic cargo: efficiently released
P. aeruginosa PA14; [8]
  MIC: 3.13 to 6.25 µM
[5]
  release of antibiotic cargo (stability control): no significant release of the antibiotic cargo was observed

## Leu-Ala-Ciprofloxacin Conjugate [Compound 19]
[6]
  release of antibiotic cargo from dipeptide conjugate: only slowly released their antibiotic cargo

## O=C(O)c1cn(C2CC2)c2cc(N3CCNCC3)c(F)cc2c1=O [Compound 1, Ciprofloxacin, reference compound]
P. aeruginosa PA14; Pseudomonas aeruginosa, PA14, Matrix 1: PBS, pre-incubation 3 h
  MIC: 0.125 to 0.25 µM (≈ 0.0414 to 0.0828 µg/mL)

## CC(C)C[C@H](NC(=O)CNC(=O)[C@H](C)NC(=O)c1ccc(S[C@@H]2O[C@H](CO)[C@H](O)[C@H](O)[C@H]2O)cc1)C(=O)N[C@@H](C)C(=O)N[C@H]1CCN(c2cc3c(cc2F)c(=O)c(C(=O)O)cn3C2CC2)C1 [Compound 36, LecA-Targeted Aminopyrrolidine-fluoroquinolone Prodrug]
[1]
  half-life at 1 h, 100 µM: 1.55 h
  microsomal CLint at 1 h, 1 µM: 15 µL/min/mg
[2]
  half-life at 1 h, 100 µM: 1.67 h
  microsomal CLint at 1 h, 100 µM: 14 µL/min/mg
[3]
  release of native antibiotic cargo: efficiently released
P. aeruginosa PA14; Matrix 3: 10% P. aeruginosa culture supernatant in PBS, pre-incubation 3 h
  MIC: 0.195 to 3.13 µM
P. aeruginosa PA14; [8]
  MIC: 0.78 to 3.13 µM
A549 cells [4]; A549 cells
  fold decreased ability to permeate into human cells versus 2: up to 100 fold
A549 cells [4]
  compound 2 found in cells after lysis (intracellular cleavage of prodrug): not detected
A549 cells [4]; A549 cells, 10 μg/mL, after 15, 30, and 60 min
  intracellular concentration: 55 to 130 ng/mL
[5]
  release of antibiotic cargo (stability control): no significant release of the antibiotic cargo was observed
A549 cells [7]
  selectivity index: greater than 20

## CC(C)C[C@H](NC(=O)CNC(=O)[C@H](C)NC(=O)c1ccc(S[C@@H]2O[C@H](CO)[C@H](O)[C@H](O)[C@H]2O)cc1)C(=O)N[C@@H](C)C(=O)N1CCN(c2cc3c(cc2F)c(=O)c(C(=O)O)cn3C2CC2)CC1 [Compound 24, LecA-targeted ciprofloxacin-prodrug]
[3]
  release of native antibiotic cargo: not fully metabolized to release their native antibiotic cargo; also recorded: not completely processed to release free ciprofloxacin
[5]
  release of antibiotic cargo (stability control): no significant release of the antibiotic cargo was observed

## CC(C)C[C@H](NC(=O)CNC(=O)[C@H](C)NC(=O)c1ccc(S[C@@H]2O[C@H](CO)[C@H](O)[C@H](O)[C@H]2O)cc1)C(=O)N[C@@H](C)C(=O)NC[C@@H]1CCN(c2cc3c(cc2F)c(=O)c(C(=O)O)cn3C2CC2)C1 [Compound 48, LecA-Targeted Aminomethylpyrrolidine-FQ-Prodrug]
[3]
  release of native antibiotic cargo: efficiently released
[5]
  release of antibiotic cargo (stability control): no significant release of the antibiotic cargo was observed

## CC(C)C[C@H](NC(=O)CNC(=O)[C@H](C)NC(=O)c1ccc(S(=O)(=O)NC[C@H]2O[C@@H](C)[C@@H](O)[C@@H](O)[C@@H]2O)cc1)C(=O)N[C@@H](C)C(=O)N1CCN(c2cc3c(cc2F)c(=O)c(C(=O)O)cn3C2CC2)CC1 [Compound 25, LecB-Targeted Ciprofloxacin-Prodrug]
[3]
  release of native antibiotic cargo: not fully metabolized to release their native antibiotic cargo; also recorded: not completely processed to release free ciprofloxacin
[5]
  release of antibiotic cargo (stability control): no significant release of the antibiotic cargo was observed
